Experimental data: PMC3286832 (Nature Communications, 2011)

Legend:
[1] = test system: MPP8–GLP interaction in 293T cells; assay: Co-immunoprecipitation of MPP8 and GLP in 293T cells; assay type: cell-based, human
Summary of the method: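 293T cells (parental, or MPP8 stable knockdown for the chromodomain W80A mutant) were cotransfected with Flag-MPP8 and HA-GLP (WT, K199R, K205R or K209R) for 48 h. Lysates were immunoprecipitated with 1 μg anti-HA or anti-Flag on protein-G agarose, washed with IPH containing 300 or 600 mM NaCl, and analysed by western blot. Input was 5%.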

[2] = test system: hDNMT3A–MPP8 interaction in 293T cells; assay: Co-immunoprecipitation of hDNMT3A and MPP8 in 293T cells; assay type: cell-based, human; details: immunoprecipitation–western
Summary of the method: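 293T cells were transfected for 48 h with Myc-hDNMT3A constructs (WT or K47R; in one setup, co-expressed with HA–GLP in GLP stable-knockdown cells). IP used 1 μg anti-Myc with protein-G agarose and three washes in IPH containing 300 or 600 mM NaCl. Western used anti-Myc/MPP8; input was 1–2%.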

B1: MPP8 W80A: cage mutant of MPP8 chromodomain, Trp80 to alanine (protein)
chain: MEQVAEGARVTAVPVSAADSTEELAEVEEGVGVVGEDNDAAARGAEAFGDSEEDGEDVFEVEKILDMKTEGGKVLYKVRAKGYTSDDDTWEPEIHLEDCKEVLLEFRKKIAENKAKAVRKDIQRLSLNNDIFEANSDSDQQSETKEDTSPKKKKKKLRQREEKSPDDLKKKKAKAGKLKDKSKPDLESSLESLVFDLRTKKRISEAKEELKESKKPKKDEVKETKELKKVKKGEIRDLKTKTREDPKENRKTKKEKFVESQVESESSVLNDSPFPEDDSEGLHSDSREEKQNTKSARERAGQDMGLEHGFEKPLDSAMSAEEDTDVRGRRKKKTPRKAEDTRENRKLENKNAFLEKKTVPKKQRNQDRSKSAAELEKLMPVSAQTPKGRRLSGEERGLWSTDSAEEDKETKRNESKEKYQKRHDSDKEEKGRKEPKGLKTLKEIRNAFDLFKLTPEEKNDVSENNRKREEIPLDFKTIDDHKTKENKQSLKERRNTRDETDTWAYIAAEGDQEVLDSVCQADENSDGRQQILSLGMDLQLEWMKLEDFQKHLDGKDENFAATDAIPSNVLRDAVKNGDYITVKVALNSNEEYNLDQEDSSGMTLVMLAAAGGQDDLLRLLITKGAKVNGRQKNGTTALIHAAEKNFLTTVAILLEAGAFVNVQQSNGETALMKACKRGNSDIVRLVIECGADCNILSKHQNSALHFAKQSNNVLVYDLLKNHLETLSRVAEETIKDYFEARLALLEPVFPIACHRLCEGPDFSTDFNYKPPQNIPEGSGILLFIFHANFLGKEVIARLCGPCSVQAVVLNDKFQLPVFLDSHFVYSFSPVAGPNKLFIRLTEAPSAKVKLLIGAYRVQLQ
modifications: left off: Flag, end not stated, kept
MPP8–GLP interaction in cells [1]: abrogates MPP8–GLP interaction in cells
interaction of hDNMT3A with MPP8 in cells [2]: abrogate binding to hDNMT3a
